Here are results for two compounds from ChEMBL document CHEMBL4680128, “Synthesis of a novel and potent small-molecule antagonist of PAC1 receptor for the treatment of neuropathic pain” (Eur J Med Chem, 2020).

Activity calls are given as the source filed them. Where only a bound is given, the exact number is not on record here.

The target in series [1] is T1, Pituitary adenylate cyclase-activating polypeptide type I receptor (Homo sapiens, UniProt P41586). The experiment in a line: Antagonist activity at PAC1 receptor (unknown origin) expressed in CHO cells assessed as inhibition of PACAP-induced inhibition of CREB phosphorylation preincubated for 30 mins followed by PACAP stimulation and measured after 30 mins by Western blot analysis. It counts as cell-based. The following applies: for inhibition: filed as antagonist, time 60.0 min. In short, it runs like this: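 PAC1/CHO cells seeded at 1×10^5 cells/well and grown 48 h, then pretreated 30 min with agent over 10 pM to 10 nM (vehicle 0.1% DMSO). Stimulated with PACAP 1 nM for 30 min. Western blot of 20 µg lysate for phospho-CREB (Ser133) and total CREB, with pCREB normalised to total CREB. IC50 taken from the dose series. n = 3-5.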
For orientation: A western blot detects proteins with antibodies after separation by electrophoresis.

For series [2], the species on record is Mus musculus. The experiment in a line: Antiallodynic activity in PACAP-induced mechanical allodynia ddy mouse model assessed as increase in ipsilateral paw withdrawal threshold at 100 pmol, it. It counts as functional, organism-based. In short, it runs like this:
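Male ddY mice, 6 weeks old at start. Agent 100 pmol co-injected i.t. with PACAP 100 pmol in 5 µl by lumbar (L5/L6) puncture; diluted in PBS or ACSF. Hind-paw 50% withdrawal threshold measured with von Frey hairs by the up-down method. n = 6, compared with vehicle.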

Series [3] deals with Mus musculus. The experiment in a line: Antiallodynic activity in ddy mouse model of spinal nerve ligation-induced neuropathic pain assessed as […] at 100 pmol, it administered as single dose measured up to 24 hrs. It counts as functional, organism-based. The following applies: time hrs <=24.
Series [4] in a line: Effect on nociception on contralateral paw in ddy mouse model of spinal nerve ligation-induced neuropathic pain at 100 pmol, it administered as single dose measured up to 24 hrs. It is filed as ADME. The following applies: in vivo, icv_or_intrathecal.
Series [5] in a line: Effect on nociception on contralateral paw in ddy mouse model of spinal nerve ligation-induced neuropathic pain at 30 mg/kg, po administered as single dose measured up to 24 hrs. It counts as ADME, organism-based. The following applies: in vivo. In short, it runs like this:
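Spinal nerve ligation performed in male ddY mice. On day 14 after SNL, a single oral dose of 30 mg/kg given. Ipsilateral and contralateral hind-paw 50% gram thresholds measured by von Frey up-down method at serial times after dosing. n = 6 per group, compared with vehicle.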

The target in series [6] is T1, Pituitary adenylate cyclase-activating polypeptide type I receptor. The experiment in a line: Antagonist activity at PAC1 receptor (unknown origin) expressed in CHO cells assessed as inhibition of PACAP-induced inhibition of CREB phosphorylation at 1 nM preincubated for 30 mins followed by PACAP stimulation and measured after 30 mins by Western blot analysis relative to control; values are per cent of control. The note with it: time 60.0 min.
Target sequence in this assay (P41586 21-468 limits assumed): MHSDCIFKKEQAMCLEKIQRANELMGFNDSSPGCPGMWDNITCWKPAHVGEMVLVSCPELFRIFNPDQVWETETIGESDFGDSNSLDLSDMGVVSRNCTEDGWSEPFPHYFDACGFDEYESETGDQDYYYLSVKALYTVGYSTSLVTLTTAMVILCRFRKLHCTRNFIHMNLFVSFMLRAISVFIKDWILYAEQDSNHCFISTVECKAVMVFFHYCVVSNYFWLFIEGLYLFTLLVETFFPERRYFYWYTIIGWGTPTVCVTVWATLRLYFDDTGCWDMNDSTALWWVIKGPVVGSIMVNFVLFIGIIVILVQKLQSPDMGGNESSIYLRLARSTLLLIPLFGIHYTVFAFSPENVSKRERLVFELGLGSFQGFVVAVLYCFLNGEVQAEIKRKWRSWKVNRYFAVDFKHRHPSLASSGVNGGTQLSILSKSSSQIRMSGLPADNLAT

With `O=C(NCCc1c[nH]cn1)C1CC(=O)N(c2n[nH]c3c(Cl)cccc23)C1` (centres undefined), the IC50 in series [1] is under 0.01 nM. Further, the inhibition result in series [1] is “Dose-dependent effect”. Also, the result in the series filed under Mus musculus [2] and in the series with Mus musculus [3] was Active. Also, the Activity entry in series [4] and in series [5] was “Non-Toxic” in each case. For the same compound, the residual activity in series [6] came out at 11.9%.
Regarding `O=C(NCCc1c[nH]cn1)C1CC(=O)N(c2n[nH]c3ccccc23)C1` (centres undefined), in series [1], the IC50 came out at 0.182 nM. The inhibition result in series [1] was “Dose-dependent effect”. Further, the result in the series filed under Mus musculus [2] and in the series with Mus musculus [3] was Active. Moreover, the Activity entry in series [4] and in series [5] was “Non-Toxic” in each case. In addition, the residual activity in series [6] was determined as 30.6%.

One may read the IC50 as the concentration that inhibits the measured activity by half.
